Experimental data gathered from unrelated publications.
Target: Serine/threonine-protein kinase PLK4 (PLK4, Homo sapiens, UniProt O00444)
One construct used (O00444 1-970): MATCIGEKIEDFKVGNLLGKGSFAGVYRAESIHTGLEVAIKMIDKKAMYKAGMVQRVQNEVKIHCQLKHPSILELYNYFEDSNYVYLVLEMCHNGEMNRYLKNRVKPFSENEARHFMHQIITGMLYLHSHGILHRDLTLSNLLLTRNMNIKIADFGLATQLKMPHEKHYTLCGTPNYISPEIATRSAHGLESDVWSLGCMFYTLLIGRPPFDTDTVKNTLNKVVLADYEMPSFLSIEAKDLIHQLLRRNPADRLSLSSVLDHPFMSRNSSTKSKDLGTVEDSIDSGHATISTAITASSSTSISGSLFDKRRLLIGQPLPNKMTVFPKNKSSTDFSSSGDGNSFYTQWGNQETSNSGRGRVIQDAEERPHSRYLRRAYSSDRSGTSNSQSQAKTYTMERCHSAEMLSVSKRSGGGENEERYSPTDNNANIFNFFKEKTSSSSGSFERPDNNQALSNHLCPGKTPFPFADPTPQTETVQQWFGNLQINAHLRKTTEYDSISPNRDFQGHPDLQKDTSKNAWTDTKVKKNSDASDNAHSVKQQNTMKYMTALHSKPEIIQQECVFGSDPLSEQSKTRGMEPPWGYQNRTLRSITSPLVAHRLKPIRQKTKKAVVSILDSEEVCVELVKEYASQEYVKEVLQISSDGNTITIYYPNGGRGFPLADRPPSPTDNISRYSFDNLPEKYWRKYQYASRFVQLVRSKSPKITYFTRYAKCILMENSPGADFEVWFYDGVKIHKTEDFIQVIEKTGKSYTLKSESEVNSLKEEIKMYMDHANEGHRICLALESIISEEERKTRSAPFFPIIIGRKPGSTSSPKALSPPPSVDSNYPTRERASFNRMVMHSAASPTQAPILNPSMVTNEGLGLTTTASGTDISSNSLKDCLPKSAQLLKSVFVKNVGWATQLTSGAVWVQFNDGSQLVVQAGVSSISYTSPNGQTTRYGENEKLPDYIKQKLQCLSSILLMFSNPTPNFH

| SMILES | test | setting | remaining binding [%] |
| --- | --- | --- | --- |
| N[C@H]1CCN(c2nccc(-c3cnn4ncccc34)n2)C1 | binding | 1 µM | 100 |
| O=C(c1ccc(Nc2ncc(Cl)c(-c3ccc(Cl)s3)n2)cc1)N1CCC(N2CCCC2)CC1 | binding, competition with immobilised ligand | 1 µM | 9.2 |
| c1cnn2ncc(-c3ccnc(N4CCC45COC5)n3)c2c1 | binding | 1 µM | 79 |
| O=C(NCCCN1CCOCC1)c1ccc(Nc2ncc(Cl)c(-c3ccc(Cl)s3)n2)cc1 | binding, competition with immobilised ligand | 1 µM | 38 |
| Nc1ncc2c(n1)-c1c([nH]c3ccc(C#CC4CC4)cc13)CCCC2 | binding, competition with immobilised ligand | 1 µM | 87 |
| N#CC1(c2ccccn2)CCN(Cc2cc(C(=O)N3CCCC3)c(=O)n3ccccc23)CC1 | cell-free assay, competition with immobilised ligand | 1 µM | 87 |
| COc1ncc2cc3ccccc3nc2c1C#N | cell-free assay, competition with immobilised ligand | 5 µM | 100 |
| O=C(NCCCN1CCOCC1)c1ccc(Nc2nccc(-c3cc4ccccc4s3)n2)cc1 | binding, competition with immobilised ligand | 1 µM | 58 |
| COc1cnc(Nc2cccc(S(N)(=O)=O)c2)nc1N1CCN(c2ccccc2)CC1 | binding, competition with immobilised ligand | 1 µM | 99 |
| CN(CCCC(F)(F)F)c1nccc(-c2cnn3ncccc23)n1 | binding | 1 µM | 100 |
| CC(C)(O)c1cncc(-c2nc3ccc(F)cc3n2C2CC2)c1 | cell-free assay, competition with immobilised ligand | 1 µM | 79 |
| C[C@@H](c1ccc(-n2cnc3c(N)ncnc32)cc1)N1CCc2nn(C)c(Cc3ccccc3)c2C1=O | binding, competition with immobilised ligand | 0.1 µM | 72 |
| O=C(N1CCS(=O)(=O)CC1)N1C[C@H](c2ccc(OC(F)(F)F)cc2)C[C@H](c2nc(C3CC3)no2)C1 | cell-free assay, competition with immobilised ligand | 1 µM | 100 |
| C[C@@H]1CN(c2ccc3ncc(-c4ccc5[nH]nc(C6CC6)c5c4)n3n2)C[C@H](C)O1 | binding, competition with immobilised ligand | 50 nM | 88 |
| CC(C)(C)c1ccc(-c2nc(CBr)nn2-c2cccc(O)c2)cc1 | cell-free assay, competition with immobilised ligand | 10 µM | 88 |
| Cc1c[nH]c2nccc(Oc3c(F)cc(Nc4cc(Cl)nc(N)n4)cc3F)c12 | cell-free assay, competition with immobilised ligand | 0.1 µM | 82 |
| COc1cc(C(=O)N2CCC(N3CCN(C)CC3)CC2)ccc1Nc1ncc2c(n1)N(C)c1ccccc1C(=O)N2C | binding, competition with immobilised ligand | 10 µM | 0 |
| CN(c1nccc(-c2cnn3ncccc23)n1)C1CC1 | binding | 1 µM | 100 |
| CCCCN(CCCC)C(=O)CN1C[C@H](c2cc(OC)c3c(c2)OCO3)[C@@H](C(=O)O)[C@@H]1CC(C)(C)CCC | cell-free assay, competition with immobilised ligand | 1 µM | 100 |
| C[C@H]1CCN(c2nccc(-c3cnn4ncccc34)n2)C1 | binding | 1 µM | 99 |
| CC(=O)Nc1c(C(C)=O)c(=O)n(C)c2nc(-c3ccc(Cl)cc3Cl)c(-c3ccc(Cl)cc3)cc12 | cell-free assay, competition with immobilised ligand | 1 µM | 100 |
| CNC(=O)[C@@H]1CC[C@@H](n2c(-c3ccc4cnccc4c3)nc3ccc(C(=O)NCc4cccc(C(N)=O)c4)cc32)C1 | binding, competition with immobilised ligand | 1 µM | 100 |
| CC(=O)c1c(NS(C)(=O)=O)c2cc(-c3ccc(Cl)cc3)c(-c3ccc(Cl)cc3Cl)nc2n(C)c1=O | cell-free assay, competition with immobilised ligand | 1 µM | 100 |
| COc1ccnn2ncc(-c3ccnc(N(C)C)n3)c12 | binding | 1 µM | 69 |
| CN1CCN(c2cnc3c(C4CCN(C(=O)c5ccc(OC(F)(F)F)cc5N)CC4)ncnc3c2)CC1 | cell-free assay, competition with immobilised ligand | 1 µM | 83 |
| O=C(NCC1CCOCC1)c1n[nH]cc1NC(=O)c1c(F)cccc1F | binding, competition with immobilised ligand | 1 µM | 75 |
